MrgX1 ag – agonists of human MrgX1 receptor, primary screen, HEK293 cells, Fluo-4 calcium flux; Fluo-4 calcium fluorescence, agonist mode; stronger effect = higher value; B-score at 10 µM; hit rate 0.44% among 310,000; AID 588627, 2011;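 active = calcium response B-score plate-corrected fluorescence ratio at least 3 library SD, with starting fluorescence B-score inside 5 SD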
Target sequence (Q96LB2 whole entry, looked up): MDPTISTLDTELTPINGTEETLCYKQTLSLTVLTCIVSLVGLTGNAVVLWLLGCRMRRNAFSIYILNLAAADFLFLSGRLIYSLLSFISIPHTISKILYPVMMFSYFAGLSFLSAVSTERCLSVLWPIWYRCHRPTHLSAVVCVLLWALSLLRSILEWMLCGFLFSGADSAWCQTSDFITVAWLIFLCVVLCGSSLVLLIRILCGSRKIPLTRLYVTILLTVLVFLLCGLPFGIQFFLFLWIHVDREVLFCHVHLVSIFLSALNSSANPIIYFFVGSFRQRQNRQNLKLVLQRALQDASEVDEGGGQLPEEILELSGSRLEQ
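Assay system: MrgX1-expressing HEK293 cells / Amount: fifteen thousand cells per well / Doses: test compound in the initial addition of three / Timing: cells plated overnight, dye loaded 0.5 h 37 °C, 0.5 h room temperature / Technique: kinetic calcium dye fluorescence, Fluo-4 NW / Control set: positive and negative controls per plate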
RGS4 block – RGS4 inhibitors, primary screen, cell-based, HEK293 M3R inducible RGS4, calcium flux. Regulator of G-protein signaling 4 (Homo sapiens), P49798. Fluo-4 calcium flux; stronger effect = higher value; triggered by carbachol at its EC20. B-score at 10 µM. hit rate 0.45% among 310,000. AID 463165, 2010;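 active = B-score, a plate-corrected calcium signal, over three deviations above library mean, with baseline fluorescence within five deviations of library mean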;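 also: RGS4 expression induced by doxycycline in cells with stable M3 receptor; B-score is computed from the integrated fluorescence ratio over baseline after carbachol; higher B-score means a larger calcium signal and so more RGS4 inhibition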
Target sequence (P49798 whole entry, looked up): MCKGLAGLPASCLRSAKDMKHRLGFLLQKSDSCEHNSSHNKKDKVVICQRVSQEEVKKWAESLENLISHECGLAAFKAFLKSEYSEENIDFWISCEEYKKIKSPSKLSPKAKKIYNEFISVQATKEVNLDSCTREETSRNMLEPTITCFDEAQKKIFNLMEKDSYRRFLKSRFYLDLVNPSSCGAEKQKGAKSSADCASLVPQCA
MrgX1 allo act – positive allosteric modulators of MrgX1, primary screen, HEK293 cells, Fluo-4 calcium flux; Mas-related G-protein coupled receptor member X1 (Homo sapiens), Q96LB2; B-score at 10 µM; hit rate 0.63% among 310,000; FDSS; stronger effect = higher value;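 active = plate-corrected calcium response at least 3 library SD above typical, normal starting fluorescence, not activating the receptor alone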;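 also: compound read alongside a low EC10 to EC30 dose of BAM8-22 agonist; peak minus trough fluorescence over baseline measured at the second addition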
RGS4 pot – RGS4 potentiators or activators, primary screen, cell-based, HEK293 M3R inducible RGS4, calcium flux; AID 463111, 2010; hit rate 0.92% among 310,000; carbachol calcium flux Fluo4; stronger effect = lower value; B-score at 10 µM;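 active = B-score of the integrated calcium signal more than 4 SD below the library mean, with starting fluorescence not abnormally high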;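 also: negative B-score means reduced calcium response which marks RGS4 activation or potentiation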
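Test system: HEK293 cells with stable M3R and inducible RGS4; also added: carbachol at ECmax as muscarinic agonist stimulus; schedule: dye loading 30 min 37 °C, buffer rest 30 min RT; technique: kinetic calcium fluorescence imaging with Fluo4-AM dye, 2 µM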
MrgX1 antag – antagonists of human MrgX1 receptor, primary screen, HEK293 cells, Fluo-4 calcium flux. hit rate 1.3% among 310,000. AID 588676, 2011. Mas-related G-protein coupled receptor member X1 (Homo sapiens), Q96LB2. BAM8-22 antagonism; stronger effect = lower value. B-score at 10 µM;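 active = calcium-response B-score plate-corrected more than 3 library SD below zero, starting fluorescence within 5 deviations, no agonist response on first addition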;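 also: peak minus trough fluorescence over baseline after final BAM8-22 challenge near maximal dose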
MrgX1 ant reconf – MrgX1 receptor antagonists, duplicate retest, confirmation, HEK293 cells, Fluo-4 calcium flux; remaining BAM8-22 calcium response % of control (stronger effect = lower value), % at 10 µM; shares compounds with MrgX1 antag; hit rate 19% among 2,300; AID 602420, 2012; BAM8-22 calcium flux; stronger effect = lower value;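 active = remaining agonist calcium response no higher than 100% minus 3 SD of agonist-only control wells, with starting fluorescence near control levels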;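 also: agonist BAM8-22 given at a near maximal EC90 to ECmax level; peak minus minimum fluorescence divided by baseline after agonist addition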
HEK293 Ca flux – nonspecific calcium signal in parental HEK293, confirmation, counter-screen for MrgX1 antagonist project, parental HEK293 cells, Fluo-4 calcium flux | shares compounds with MrgX1 antag | Fluo-4 calcium fluorescence, FDSS | fluorescence ratio F(max-min)/F0 at 10 µM | hit rate 2% among 4,000 | AID 624111, 2012;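 active = duplicate-averaged calcium fluorescence ratio at least three times the standard deviation of buffer wells, a nonspecific response in parental cells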
HEK293 Ca counter – calcium response in parental HEK293 cells, primary screen, counter-screen for MrgX1 allosteric activator project, cell-based, Fluo-4 calcium flux, duplicate. hit rate 0.4% among 4,000. fluorescence ratio F(max-min)/F0 at 10 µM. shares compounds with MrgX1 antag. Fluo-4 fluorescence ratio; stronger effect = higher value;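 active = calcium fluorescence ratio, averaged over duplicates, at least 3 SD of the buffer-well ratio, meaning a nonspecific response in receptor-free cells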;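 also: untransfected parental HEK293 lacking MrgX1 used as counterscreen for MrgX1 allosteric activators; fluorescence change taken during the second addition on a kinetic imager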
HEK293 Ca cntr2 – calcium response in parental HEK293 cells, primary screen, counter-screen for MrgX1 agonist project, cell-based, Fluo-4 calcium flux, duplicate, agonist mode. shares compounds with MrgX1 antag. Fluo-4 calcium fluorescence (FDSS); stronger effect = higher value. fluorescence ratio F(max-min)/F0 at 10 µM. hit rate 8.7% among 4,000. AID 624115, 2012;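 active = calcium fluorescence ratio at least three times the spread of buffer wells, meaning a non-specific response in parental cells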
Numbers without * were called inactive. Sampled rows, rich in hits. Any-hit rate of the full collection: about 3.5%.

What do the screens show for `COC(=O)c1c(C)oc(C)c1S(=O)(=O)NCc1ccc(Cl)cc1Cl`?
MrgX1 ag: inactive; RGS4 block: inactive; MrgX1 allo act: inactive; RGS4 pot: inactive; MrgX1 antag: inactive

What do the screens show for `CC1CCCC(C)N1C(=O)CSCc1ccc(Cl)cc1` (stereo unspecified)?
MrgX1 ag: inactive; RGS4 block: inactive; MrgX1 allo act: inactive; RGS4 pot: inactive; MrgX1 antag: -4.7*; MrgX1 ant reconf: inactive; HEK293 Ca flux: inactive; HEK293 Ca counter: inactive; HEK293 Ca cntr2: inactive

What do the screens show for `CC(OC(=O)c1cc(S(=O)(=O)N(C)C)ccc1N1CCCC1)C(=O)NCc1ccccc1` (stereo unspecified)?
MrgX1 ag: inactive; RGS4 block: inactive; MrgX1 allo act: inactive; RGS4 pot: inactive; MrgX1 antag: inactive

Results for Cc1cc(C(=O)OCC(=O)N2CCN(c3ccccc3)CC2)c2ccccc2n1 ?
MrgX1 ag: inactive; RGS4 block: inactive; MrgX1 allo act: inactive; RGS4 pot: inactive; MrgX1 antag: -5.5*; MrgX1 ant reconf: inactive; HEK293 Ca flux: inactive; HEK293 Ca counter: inactive; HEK293 Ca cntr2: inactive

What do the screens show for `COC(=O)c1sc(NC(=O)c2ccc(C)o2)nc1C`?
MrgX1 ag: inactive; RGS4 block: inactive; MrgX1 allo act: inactive; RGS4 pot: inactive; MrgX1 antag: inactive

Results for OCCN(CCO)c1ccc2ccccc2c1 ?
MrgX1 ag: inactive; RGS4 block: inactive; MrgX1 allo act: inactive; RGS4 pot: inactive; MrgX1 antag: inactive

Results for Cc1cc(Nc2ccccc2)n(C(=O)c2ccccc2)n1 ?
MrgX1 ag: inactive; RGS4 block: inactive; MrgX1 allo act: inactive; RGS4 pot: inactive; MrgX1 antag: -6.8*; MrgX1 ant reconf: inactive; HEK293 Ca flux: inactive; HEK293 Ca counter: inactive; HEK293 Ca cntr2: inactive

What do the screens show for `CC(C)c1ccc(/C=C2\SC(=S)N(CCC(=O)N3CCCCC3CCO)C2=O)cc1` (stereo unspecified)?
MrgX1 ag: inactive; RGS4 block: inactive; MrgX1 allo act: inactive; RGS4 pot: inactive; MrgX1 antag: inactive

What do the screens show for `NC(=O)CC(NC(=O)Cc1cccc2ccccc12)c1ccc(N2CCc3ccccc3C2)c([N+](=O)[O-])c1` (stereo unspecified)?
MrgX1 ag: inactive; RGS4 block: inactive; MrgX1 allo act: inactive; RGS4 pot: inactive; MrgX1 antag: inactive

Results for COCC(C)n1c(SCC(=O)NCCC2=CCCCC2)nc2ccccc2c1=O (stereo unspecified) ?
MrgX1 ag: inactive; RGS4 block: inactive; MrgX1 allo act: inactive; RGS4 pot: inactive; MrgX1 antag: -6.6*; MrgX1 ant reconf: inactive; HEK293 Ca flux: inactive; HEK293 Ca counter: inactive; HEK293 Ca cntr2: inactive

How did COC(=O)CNC(=O)CNC(=O)Nc1ccccc1 do in these assays?
MrgX1 ag: inactive; RGS4 block: inactive; MrgX1 allo act: inactive; RGS4 pot: inactive; MrgX1 antag: -8.1*; MrgX1 ant reconf: 83%*; HEK293 Ca flux: inactive; HEK293 Ca counter: inactive; HEK293 Ca cntr2: inactive

Results for O=[N+]([O-])c1cc(C(F)(F)F)ccc1NCCNC(=S)Nc1ccc(Cl)cc1 ?
MrgX1 ag: inactive; RGS4 block: inactive; MrgX1 allo act: inactive; RGS4 pot: -7.1*; MrgX1 antag: -11*; MrgX1 ant reconf: 72%*; HEK293 Ca flux: inactive; HEK293 Ca counter: inactive; HEK293 Ca cntr2: inactive

What do the screens show for `O=C(CCNC(=O)c1ccccc1Cl)Nc1cc(C(F)(F)F)ccc1N1CCCC1`?
MrgX1 ag: inactive; RGS4 block: inactive; MrgX1 allo act: inactive; RGS4 pot: inactive; MrgX1 antag: inactive

How did O=C(NNc1cccc(Cl)n1)c1ccccc1CC[N+](=O)[O-] do in these assays?
MrgX1 ag: inactive; RGS4 block: inactive; MrgX1 allo act: inactive; RGS4 pot: inactive; MrgX1 antag: inactive

What do the screens show for `CC(C)N(C(=O)Cn1c(=O)oc2ccccc21)c1ccccc1`?
MrgX1 ag: inactive; RGS4 block: inactive; MrgX1 allo act: inactive; RGS4 pot: inactive; MrgX1 antag: inactive

How did C(=C\c1ccccc1)/CN1CCN(c2ncnc3c2oc2ccccc23)CC1 do in these assays?
MrgX1 ag: inactive; RGS4 block: inactive; MrgX1 allo act: inactive; RGS4 pot: inactive; MrgX1 antag: -7.3*; MrgX1 ant reconf: 47%*; HEK293 Ca flux: inactive; HEK293 Ca counter: inactive; HEK293 Ca cntr2: inactive

What do the screens show for `O=C(CCS(=O)(=O)c1cccs1)Nc1ccc(C(=O)NC2CCCC2)cc1`?
MrgX1 ag: inactive; RGS4 block: inactive; MrgX1 allo act: inactive; RGS4 pot: inactive; MrgX1 antag: inactive

What do the screens show for `O=C1CCCN1CCC12CC3CC(CC(C3)C1)C2`?
MrgX1 ag: inactive; RGS4 block: inactive; MrgX1 allo act: inactive; RGS4 pot: inactive; MrgX1 antag: -4.7*; MrgX1 ant reconf: inactive; HEK293 Ca flux: inactive; HEK293 Ca counter: inactive; HEK293 Ca cntr2: inactive

How did O=C(CNC(=O)c1ccccc1F)OCc1csc(-c2ccccc2)n1 do in these assays?
MrgX1 ag: inactive; RGS4 block: inactive; MrgX1 allo act: inactive; RGS4 pot: inactive; MrgX1 antag: -5*; MrgX1 ant reconf: inactive; HEK293 Ca flux: inactive; HEK293 Ca counter: inactive; HEK293 Ca cntr2: inactive

What do the screens show for `COc1cccc(CN(C(=O)c2ccco2)C2CCS(=O)(=O)C2)c1` (stereo unspecified)?
MrgX1 ag: inactive; RGS4 block: inactive; MrgX1 allo act: inactive; RGS4 pot: inactive; MrgX1 antag: -4.8*; MrgX1 ant reconf: inactive; HEK293 Ca flux: inactive; HEK293 Ca counter: inactive; HEK293 Ca cntr2: inactive

Screens (PubChem)
